Results from ChEMBL document CHEMBL2016460, “Synthesis, biological evaluation, and molecular docking studies of 2,6-dinitro-4-(trifluoromethyl)phenoxysalicylaldoxime derivatives as novel antitubulin agents” (Bioorg Med Chem, 2012).

Experiments:
[1] = tested on: MCF7; test: Antiproliferative activity against human MCF7 cells after 48 hrs by MTT assay; assay type: functional, cell-based; settings: MCF7, 48 h
Summary of the method: (§1)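 Cells were seeded into 96-well plates in complete medium and preincubated 24 h at 37 °C, 5% CO2. Compounds at preset concentrations were added to six wells, with colchicine and CA-4 run alongside as references, and exposed for 48 h. MTT (2.5 mg mL^-1 in PBS) was added for 4 h, followed by SDS/isobutyl alcohol/HCl extraction overnight at 37 °C. OD was read at 570 nm, with three replicate wells per concentration.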

[2] = tested on: MCF7; test: Induction of apoptosis in human MCF7 cells assessed as late apoptotic cells at 0.25 uM incubated for 24 hrs by Annexin-V-FITC/PI staining based flow cytometry (reference value: 3.17 %); assay type: functional
[3] = tested on: A549; test: Antiproliferative activity against human A549 cells after 48 hrs by MTT assay; assay type: functional, cell-based; settings: A549, 48 h; summary of the method: as §1
[4] = tested on: HepG2; test: Antiproliferative activity against human HepG2 cells after 48 hrs by MTT assay; assay type: functional, cell-based; settings: HepG2, 48 h; summary of the method: as §1
[5] = Inhibition of bovine tubulin polymerization after 20 mins by spectrophotometry; design: species or system Bos taurus
Summary of the method: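 Tubulin was preincubated in glutamate buffer at 30 °C and then cooled to 0 °C. GTP was added, samples were moved to 0 °C cuvettes and warmed to 30 °C, and assembly was followed turbidimetrically in a recording spectrophotometer. IC50 was taken as the concentration inhibiting the extent of assembly by 50% after 20 min.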

[6] = tested on: MCF7; test: Induction of apoptosis in human MCF7 cells assessed as late apoptotic cells at 0.01 uM incubated for 24 hrs by Annexin-V-FITC/PI staining based flow cytometry (reference value: 3.17 %); assay type: functional
[7] = tested on: MCF7; test: Induction of apoptosis in human MCF7 cells assessed as early apoptotic cells at 0.05 uM incubated for 24 hrs by Annexin-V-FITC/PI staining based flow cytometry (reference value: 7.4 %); assay type: functional
[8] = tested on: MCF7; test: Induction of apoptosis in human MCF7 cells assessed as late apoptotic cells at 0.05 uM incubated for 24 hrs by Annexin-V-FITC/PI staining based flow cytometry (reference value: 3.17 %); assay type: functional
[9] = tested on: MCF7; test: Induction of apoptosis in human MCF7 cells assessed as early apoptotic cells at 0.01 uM incubated for 24 hrs by Annexin-V-FITC/PI staining based flow cytometry (reference value: 7.4 %); assay type: functional
[10] = tested on: MCF7; test: Induction of apoptosis in human MCF7 cells assessed as early apoptotic cells at 0.25 uM incubated for 24 hrs by Annexin-V-FITC/PI staining based flow cytometry (reference value: 7.4 %); assay type: functional
[11] = tested on: MCF7; test: Induction of apoptosis in human MCF7 cells assessed as late apoptotic cells incubated for 24 hrs by Annexin-V-FITC/PI staining based flow cytometry; assay type: functional, cell-based

Structure (SMILES)	IC50 [1] [nM]	IC50 [3] [nM]	IC50 [4] [nM]	IC50 [5] [nM]	Activity [2] [%]	Activity [6] [%]	Activity [7] [%]	Activity [8] [%]	Activity [9] [%]	Activity [10] [%]	Activity [11]
O=[N+]([O-])c1cc(C(F)(F)F)cc([N+](=O)[O-])c1Oc1c(Br)cc(Br)cc1/C=N\OCc1ccccc1	1830	2150	1480	18000							
O=[N+]([O-])c1cc(C(F)(F)F)cc([N+](=O)[O-])c1Oc1ccc(Br)cc1/C=N\OCc1ccccc1F	1120	1280	890	6900							
O=[N+]([O-])c1cc(C(F)(F)F)cc([N+](=O)[O-])c1Oc1c(Cl)cc(Cl)cc1/C=N/OCc1ccccc1Cl	1960	2160	1120	16100							
O=[N+]([O-])c1cc(C(F)(F)F)cc([N+](=O)[O-])c1Oc1ccc(Cl)cc1/C=N\OCc1ccccc1	1220	3410	1790	30900							
COc1cc2c(c(OC)c1OC)-c1ccc(OC)c(=O)cc1[C@@H](NC(C)=O)CC2 [COLCHICINE]	530	750	230	1720							
COc1ccc(/C=C\c2cc(OC)c(OC)c(OC)c2)cc1O [COMBRETASTATIN A4]	410	90	190	700							
O=[N+]([O-])c1cc(C(F)(F)F)cc([N+](=O)[O-])c1Oc1ccc(Cl)cc1/C=N\OCc1ccc(Cl)cc1Cl	1140	3440	1280	7540							
O=[N+]([O-])c1cc(C(F)(F)F)cc([N+](=O)[O-])c1Oc1ccc(Br)cc1/C=N/OCc1ccccc1Cl	2840	3430	1240	13200							
O=[N+]([O-])c1cc(C(F)(F)F)cc([N+](=O)[O-])c1Oc1ccc(Cl)cc1/C=N\OCc1ccccc1Cl	3950	5030	1510	9050							
O=[N+]([O-])c1cc(C(F)(F)F)cc([N+](=O)[O-])c1Oc1c(Br)cc(Br)cc1/C=N/OCc1ccc(Cl)cc1Cl	2090	6190	1050	15700							
O=[N+]([O-])c1cc(C(F)(F)F)cc([N+](=O)[O-])c1Oc1ccc(Br)cc1/C=N\OCc1ccc(Cl)cc1Cl	1340	2060	1070	7060							
O=[N+]([O-])c1cc(C(F)(F)F)cc([N+](=O)[O-])c1Oc1ccc(Cl)cc1/C=N\OCc1ccccc1F	1110	2570	1020	7070							
O=[N+]([O-])c1cc(C(F)(F)F)cc([N+](=O)[O-])c1Oc1c(Br)cc(Br)cc1/C=N\OCc1ccccc1Cl	2320	4120	2450	18100							
O=[N+]([O-])c1cc(C(F)(F)F)cc([N+](=O)[O-])c1Oc1ccccc1/C=N/OCc1ccc(Cl)cc1Cl	940	1610	1020	4080							

The remaining compounds from weak to strong by IC50 [1], led by results:

IC50 [1] [nM]	IC50 [3] [nM]	IC50 [4] [nM]	IC50 [5] [nM]	Structure (SMILES)	Activity [2] [%]	Activity [6] [%]	Activity [7] [%]	Activity [8] [%]	Activity [9] [%]	Activity [10] [%]	Activity [11]
1330	1470	1330	14000	O=[N+]([O-])c1cc(C(F)(F)F)cc([N+](=O)[O-])c1Oc1ccccc1/C=N\OCc1ccccc1							
1210	1450	1120	9020	O=[N+]([O-])c1cc(C(F)(F)F)cc([N+](=O)[O-])c1Oc1c(Cl)cc(Cl)cc1/C=N\OCc1ccccc1							
1150	2240	1180	15400	O=[N+]([O-])c1cc(C(F)(F)F)cc([N+](=O)[O-])c1Oc1ccc(Br)cc1/C=N\OCc1ccccc1							
1100	1430	1170	6920	O=[N+]([O-])c1cc(C(F)(F)F)cc([N+](=O)[O-])c1Oc1ccccc1/C=N/OCc1ccccc1Cl							
1030	1420	940	6180	O=[N+]([O-])c1cc(C(F)(F)F)cc([N+](=O)[O-])c1Oc1c(Cl)cc(Cl)cc1/C=N/OCc1ccc(Cl)cc1Cl							
880	1560	1100	4530	O=[N+]([O-])c1cc(C(F)(F)F)cc([N+](=O)[O-])c1Oc1c(Br)cc(Br)cc1/C=N\OCc1ccccc1F							
800	1230	820	3650	O=[N+]([O-])c1cc(C(F)(F)F)cc([N+](=O)[O-])c1Oc1c(Cl)cc(Cl)cc1/C=N\OCc1ccccc1F							
700	860	680	3060	O=[N+]([O-])c1cc(C(F)(F)F)cc([N+](=O)[O-])c1Oc1ccccc1/C=N\OCc1ccccc1F	9.65	4.46	27.64	7.72	17.32	34.51	Dose-dependent effect
